Source: PubChem (Broad Institute)
An excerpt weighted towards active compounds, which were near 3.7% of everything screened.
DENV2 CPE – inhibitors of DENV2 cytopathic effect; DENV2-infected cells, cytopathic effect rescue, plate reader; CPE inhibition, % at 9.99 µM; hit rate 1.7% among 350,000; in the data active means CPE inhibition above about 20%, passing the limit was not always enough; tested in BHK-21 cells;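 further: 0% = median of neutral control wells and 100% = median of positive control wells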
FGF22 binding – binders of recombinant human FGF22 by thermal shift; SYPRO orange fluorescence; percent of sucrose octasulfate shift, DMSO zero; AID 651658; Q9HCT0; hit rate 1.5% among 340,000; activity (Tm shift, normalised), % at 9.99 µM;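 active means mean Tm shift, scaled 0 neutral to 100 positive control, at about 1.3% or above, every replicate too, limit read from the data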
Target sequence (Q9HCT0 whole entry, looked up): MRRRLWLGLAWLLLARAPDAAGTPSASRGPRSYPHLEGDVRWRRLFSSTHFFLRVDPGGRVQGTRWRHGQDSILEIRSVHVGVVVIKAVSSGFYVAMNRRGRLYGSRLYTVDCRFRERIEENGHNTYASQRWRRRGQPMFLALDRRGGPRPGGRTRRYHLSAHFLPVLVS
ERAP1 inh – blocks human ERAP1 aminopeptidase activity. Q9NZ08. recombinant ERAP1, Leu-AMC fluorescence, 60 min. inhibition, % at 10.7 µM. hit rate 0.15% among 340,000. AID 652197;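 active means mean replicate inhibition of at least 30%, or all replicates individually reaching that 30% level; inactive means mean below 30% and not every replicate reaching it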;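 further: 0% = neutral control wells and 100% = L-leucinethiol positive control wells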
E-sel inducer – E-selectin induction on HUVECs. P16581. HUVEC E-selectin immunofluorescence imaging; normalized: neutral wells 0, TNF-alpha wells 100. activation, % at 7.58 µM. hit rate 0.37% among 260,000;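 active means mean E-selectin-positive cell signal at least 10% of the positive control, reached in at least 60% of replicates, without over 20% cell loss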
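assay system = HUVEC, human umbilical vein endothelial cells | input = 3,000 HUVEC seeded per well | medium = EGM-2 growth medium on 0.1% gelatin-coated wells | dosing = one compound dose added by pin transfer | signal = immunofluorescence imaging | read-out basis = % PE-positive cells | control set = TNF-alpha, DMSO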
CFTR F508del cor – CFTR F508del correction in bronchial cells. CFBE cells, YFP halide quenching; stimulated with forskolin plus potentiator P3; % fluorescence drop versus neutral controls. activity (quench increase), % at 7.58 µM. hit rate 0.36% among 350,000;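 active means mean added fluorescence quench of at least 8% versus neutral control, with both replicates also reaching 8%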;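 further: cells transiently co-express mutant CFTR-F508del with the halide-sensitive YFP; corrector assay measuring rescue of mutant channel to the surface after 24 h compound exposure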
Starred values were filed as active, the others as inactive; ? = inconclusive; / = no result shown.

SMILES | DENV2 CPE | FGF22 binding | ERAP1 inh | E-sel inducer | CFTR F508del cor
O=S(=O)(CCN1CCOCC1)c1ccc(Cl)cc1 | -13 | 0 | 4 | 0 | -1
C[C@H](CO)N1C[C@H](C)[C@@H](CN(C)C(=O)Nc2ccccc2)Oc2ccc(NS(=O)(=O)c3ccc(Cl)cc3)cc2CC1=O | 58* | 0 | 3 | 0 | 0
COC1=CC(=O)OC(c2cccc(OC)c2)C1 (stereo not drawn) | -9 | 0 | -5 | 0 | 2
CCC(=O)N(C)C[C@@H]1Oc2cc(C3=CCCCC3)ccc2S(=O)(=O)N([C@H](C)CO)C[C@@H]1C | / | / | / | 3 | 7
C[C@H](CO)N1C[C@H](C)[C@H](CN(C)S(=O)(=O)c2ccc(Cl)cc2)Oc2ccc(NC(=O)Nc3ccc4c(c3)OCO4)cc2C1=O | 29* | 1 | 0 | 0 | 1
O=C(Nc1ccc(F)cc1)C1CC(=O)N(Cc2ccco2)C1 (stereo not drawn) | 4 | 0 | 1 | / | -1
O=C(COC(=O)c1ccc(Cl)nc1)Nc1ccc(Cl)cc1 | -5 | 0 | -1 | 0 | 0
CCCCCC[N+](C)(C)CCSSCC[N+](C)(C)CCCCCC | 2 | 0 | / | / | 3
CN(C)C(=O)c1ccc(-c2ccccc2[C@H]2[C@H](C#N)N(C(=O)C3CCCCC3)[C@H]2CO)cc1 | 28* | 0 | 7 | 0 | 1
CC1=CC(C)C(=O)N(CCN2CCOCC2)C(C)=C1 (stereo not drawn) | 7 | 43* | 3 | 1 | 1
O=C(O)Cn1cc(/C=C2/NC(=O)N(c3ccc(Cl)cc3)C2=O)c2ccccc21 | 2 | 2.4* | 13 | / | -2
COc1ccc(C(=O)Nc2cc(C(F)(F)F)ccc2-n2cnc3ccccc32)cc1 | -21 | 0 | 2 | -1 | -2
Cc1noc(C)c1NC(=O)Nc1cccc2c1O[C@@H](CN(C)Cc1ccc(-c3ccccc3)cc1)[C@H](C)CN([C@H](C)CO)C2=O | 39* | 0 | 0 | 1 | 0
Cc1ccc(-c2cnc3c(c2)C(=O)N([C@@H](C)CO)C[C@H](C)[C@@H](CN(C)C(=O)c2cccnc2)O3)cc1 | -2 | 0 | 3 | 0 | 1
O=C1O[C@H](c2ccccc2)[C@H](c2ccccc2)N2[C@H]1[C@@H](C(=O)N1CCCCCCC1)[C@]1(C(=O)Nc3ccc(C#CCCO)cc31)[C@H]2c1ccc(O)cc1 | ? | 0 | -2 | / | -1
C[C@@H]1CN([C@@H](C)CO)C(=O)Cc2cc(NC(=O)c3ccncc3)ccc2O[C@@H]1CN(C)S(=O)(=O)c1cn(C)cn1 | -7 | 1 | -7 | 321* | 0
CC(Cl)c1cc(-c2ncc(C(F)(F)F)cc2Cl)no1 (stereo not drawn) | 2 | 44* | -2 | / | 3
c1ccc(CCNc2ccc3nncn3n2)cc1 | -9 | 0 | 0 | 2 | 0
COc1ccc(NC(=O)c2nn(C)cc2[N+](=O)[O-])cc1 | -1 | 0 | 1 | / | -9
C[C@@H]1CN([C@H](C)CO)C(=O)c2cc(NS(=O)(=O)c3cccs3)ccc2O[C@@H](C)CCCCO[C@@H]1CN(C)C(=O)CCC(F)(F)F | 31* | 0 | / | 1 | 2
Cc1cccc(N2C(=O)N3[C@H](c4ccc(F)cc4)[C@@H]4C(=O)N(C5CCCCC5)C(=O)[C@@H]4[C@]3(Cc3ccc(Cl)cc3)C2=O)c1 | 4 | 0 | -4 | 0 | 3
CCn1nc(C)c(/C=C/C(=O)Nc2ccc(C)cc2C)c1C | 89* | / | 1 | / | 0
O=C(N[C@H]1CC[C@H](CCNS(=O)(=O)c2ccc(Cl)cc2)O[C@@H]1CO)c1cnccn1 | 49* | 0 | 0 | -1 | 0
CC(C)NC(=O)C1(C)Cc2c(-c3ccc(C(N)=O)cc3)ccnc2O1 (stereo not drawn) | 11 | 0 | 6 | 0 | -1
O=C1Cc2ccccc2C(=O)N1c1ccccc1 | ? | 42 | -3 | / | 0
SMILES | DENV2 CPE | FGF22 binding | ERAP1 inh | E-sel inducer | CFTR F508del cor
CNC(=O)C[C@H]1CC[C@H]2[C@@H](COc3ccc(NC(=O)Nc4cccc(F)c4)cc3C(=O)N2C)O1 | 3 | 0 | / | 0 | -1
CN(C)S(=O)(=O)c1ccc(C(=O)NCCN2C(=O)S/C(=C\c3cccnc3)C2=O)cc1 | -6 | 43* | 1 | / | 0
COc1cc(/C=C/c2cccc[n+]2C)ccc1OCC(=O)Nc1ccccc1C | 0 | 0 | 3 | 0 | 1
O=C(NN1C(=O)NC2(CCCCC2)C1=O)c1cc(F)cc(F)c1 | 32* | 0 | -1 | 15 | -1
CCCC#Cc1cnc2c(c1)C(=O)N([C@H](C)CO)C[C@H](C)[C@@H](CN(C)C(=O)c1ccccc1)O2 | 9 | 0 | -3 | 0 | -1
O=C(C[C@@H]1C=C[C@@H](NC(=O)NC2CCCCC2)[C@@H](CO)O1)NCc1ccccc1 | 5 | 0 | -4 | 0 | -1
O=C1CC[C@@H]2c3[nH]c4ccc(F)cc4c3CCN12 | 0 | 0 | 1 | / | 1
COc1ccc(NC(=O)c2ccc(NC(=O)c3nc4nccc(C)n4n3)cc2)cc1 | 19 | 1 | 2 | 0 | 27*
CCOc1ccc(CN2CCN(CCCc3ccccc3)CC2CCO)cc1 (stereo not drawn) | 22* | 0 | -3 | / | 7
O=C(N/N=C/c1ccsc1)C1CC1 | 6 | 43* | 0 | / | -3
Cc1ccc(S(=O)(=O)N(C)C[C@@H]2Oc3ncc(/C=C/c4ccccc4)cc3C(=O)N([C@H](C)CO)C[C@@H]2C)cc1 | 23* | 0 | 1 | 0 | 2
CCOc1ccc(CN2CCN(Cc3ccsc3)C(CCO)C2)cc1CO (stereo not drawn) | -8 | 0 | 1 | / | /
O=C(NCCNc1ccc([N+](=O)[O-])cc1C(F)(F)F)c1ccccc1 | -9 | 43* | 6 | / | -2
CO[C@H]1CN(C)C(=O)c2ccc(NC(=O)C3CC3)cc2OC[C@H](C)N(Cc2cccnc2)C[C@H]1C | -3 | 0 | 2 | 0 | -1
COc1ccc(-c2cc(C(=O)NC3=NCCS3)c3ccccc3n2)cc1OC | 8 | 42 | 1 | 0 | 6
O=C(O)C1=CC[C@@H](c2ccc(Cl)cc2)N(S(=O)(=O)c2ccc(Cl)cc2)[C@H]1c1ccc(F)cc1 | 16 | 1 | 8 | / | 1
CC(C)NC(=O)N(C)C[C@H]1OCCCC[C@@H](C)Oc2ccc(N(C)C)cc2C(=O)N([C@H](C)CO)C[C@H]1C | -2 | -1 | -2 | 1 | -4
Cc1cc(C)cc(C(=O)NC(CC(N)=O)c2ccc(N3CCC(Cc4ccccc4)CC3)c([N+](=O)[O-])c2)c1 (stereo not drawn) | 123* | 0 | -4 | -1 | 2
